Source: ChEMBL document CHEMBL1159323, “Lignanamides and nonalkaloidal components of Hyoscyamus niger seeds” (J Nat Prod, 2002)

These compounds were tested on LNCaP (assay: Cytotoxicity against human LNCAP cells after 48 hrs by MTT assay).
Assay type: functional, cell-based
Outline: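 LNCaP cells (ATCC CRL1740) grown in RPMI with 10% FBS, streptomycin and penicillin at 37 °C, 5% CO2. Seeded 2 × 10^5 cells/well and exposed to a range of compound concentrations for 48 h at 37 °C. MTT was then added for 4 h at 37 °C. Formazan was dissolved in DMSO and absorbance read at 540 nm. IC50 derived; run in triplicate.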

Structure (SMILES) | IC50 [µM]
COc1cc([C@@H]2Oc3c(OC)cc(/C=C/C(=O)NCCc4ccc(O)cc4)cc3[C@H]2C(=O)NCCc2ccc(O)cc2)ccc1O [GROSSAMIDE] | 33
COc1cc([C@@H]2c3cc(O)c(OC)cc3C=C(C(=O)NCCc3ccc(O)cc3)[C@H]2C(=O)NCCc2ccc(O)cc2)ccc1O [CANNABISIN D] | 81
COc1cc(/C=C/C(=O)OCCCCCCCCCCCCCCCCCCCCCCCCOC(=O)/C=C/c2ccc(O)c(OC)c2)ccc1O | > 100
COc1cc(/C=C(C(=O)NCCc2ccc(O)cc2)\C(=C/c2ccc(O)c(OC)c2)C(=O)NCCc2ccc(O)cc2)ccc1O [CANNABISIN G] | 76
COc1cc(/C=C(C(=O)NCCc2ccc(O)cc2)/C(=C/c2ccc(O)c(OC)c2)C(=O)NCCc2ccc(O)cc2)ccc1O [HYOSCYAMIDE] | > 100
CCCCC/C=C\C/C=C/CCCCCCCC(=O)OCC(O)COC(=O)CCCCCCC/C=C\CCCCCCCC (stereo unspecified) | > 100
CCCCCCCCCCCCCCCCCC(=O)OCC(O)CO (stereo unspecified) [GLYCERYL MONOSTEARATE] | > 100
COc1cc(/C=C/C(=O)NCCc2ccc(O)cc2)ccc1O [N-TRANS-FERULOYL TYRAMINE] | > 100
CCCCC/C=C\C/C=C\CCCCCCCC(=O)OC(CO)COC(=O)CCCCCCC/C=C/C/C=C/CCCCC (stereo unspecified) | > 100
CCCCC/C=C\C/C=C\CCCCCCCC(=O)OCC(O)COC(=O)CCCCCCCCCCCCCCCCCC (stereo unspecified) | > 100
CCCCC/C=C\C/C=C\CCCCCCCC(=O)OCC(O)CO (stereo unspecified) | > 100
